Reference: ChEMBL document CHEMBL1131063 (J Med Chem, 1998)
pIC50: −log10 of the molar value.

What was measured:
[1] = target: T1, Phospholipase A2 (Apis mellifera) (UniProt P00630); test: Inhibitory activity against bee secretory Phospholipase A2 enzyme when pre-incubated for 15 minutes
T1 sequence (whole entry): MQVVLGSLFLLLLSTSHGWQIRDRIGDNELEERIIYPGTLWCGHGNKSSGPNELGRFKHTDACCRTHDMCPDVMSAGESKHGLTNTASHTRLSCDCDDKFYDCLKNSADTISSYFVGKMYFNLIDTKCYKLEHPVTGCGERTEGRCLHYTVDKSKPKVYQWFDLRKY
How it was run: (§1)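 Bee venom PLA2 was incubated at 41 °C with the test compound or methanol (control) in 100 mM Tris-HCl, 1 mM CaCl2, pH 7.5, for varied preincubation times. It was then diluted 2-fold with Tris buffer or with hydroxylamine (final 50 mM, pH 7.5) and held 2 h at 41 °C. PLA2 activity was then assayed. Final compound concentrations were 5–50 μM. n = 6.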

[2] = target: T1, Phospholipase A2 (Apis mellifera); test: Inhibitory activity against bee secretory Phospholipase A2 enzyme when pre-incubated for 5 minutes; how it was run: as §1
[3] = target: T1, Phospholipase A2 (Apis mellifera); test: Inhibitory activity against bee secretory Phospholipase A2 enzyme when pre-incubated for 60 minutes; how it was run: as §1
[4] = target: T1, Phospholipase A2 (Apis mellifera); test: Inhibitory activity against bee secretory Phospholipase A2 enzyme when pre-incubated with Hydroxylamine for 15 minutes; how it was run: as §1
[5] = target: T1, Phospholipase A2 (Apis mellifera); test: Inhibitory activity against bee secretory Phospholipase A2 enzyme when pre-incubated with Hydroxylamine for 5 minutes; how it was run: as §1
[6] = target: T1, Phospholipase A2 (Apis mellifera); test: Inhibitory activity against bee secretory Phospholipase A2 enzyme when pre-incubated with Hydroxylamine for 60 minutes; how it was run: as §1
[7] = target: T1, Phospholipase A2 (Apis mellifera); test: Inhibitory activity against bee secretory Phospholipase A2 enzyme when pre-incubated with Tris buffer for 15 minutes; how it was run: as §1
[8] = target: T1, Phospholipase A2 (Apis mellifera); test: Inhibitory activity against bee secretory Phospholipase A2 enzyme when pre-incubated with Tris buffer for 5 minutes; how it was run: as §1
[9] = target: T1, Phospholipase A2 (Apis mellifera); test: Inhibitory activity against bee secretory Phospholipase A2 enzyme when pre-incubated with Tris buffer for 60 minutes; how it was run: as §1
[10] = target: Phospholipase A2, major isoenzyme (Sus scrofa) (UniProt P00592); test: Inhibitory activity against Porcine pancreatic secretory Phospholipase A2 at 10 uM
Chain of Phospholipase A2, major isoenzyme (Sus scrofa) (P00592 23-146 limits assumed): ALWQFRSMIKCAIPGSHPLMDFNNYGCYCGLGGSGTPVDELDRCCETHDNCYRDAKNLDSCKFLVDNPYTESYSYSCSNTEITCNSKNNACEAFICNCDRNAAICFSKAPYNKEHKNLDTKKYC
How it was run: (§2)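 Enzyme diluted in 100 mM Tris-HCl, 1 mM CaCl2, pH 7.5; preincubated 5 min at 37 °C with test compound or vehicle, then 15 min with autoclaved oleate-labeled membranes as substrate. Stopped with ice-cold BSA in saline (final 0.07% w/v), centrifuged 2500g 10 min at 4 °C. Supernatant radioactivity counted by liquid scintillation; percent inhibition at 10 μM, means ± SEM, n = 6.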

[11] = target: T1, Phospholipase A2 (Apis mellifera); test: Inhibitory activity against bee secretory Phospholipase A2 enzyme at 10 uM
[12] = target: T2, Phospholipase A2, membrane associated (Homo sapiens) (UniProt P14555); test: Inhibitory activity against human synovial Phospholipase at 10 uM; how it was run: as §2
T2 sequence (whole entry): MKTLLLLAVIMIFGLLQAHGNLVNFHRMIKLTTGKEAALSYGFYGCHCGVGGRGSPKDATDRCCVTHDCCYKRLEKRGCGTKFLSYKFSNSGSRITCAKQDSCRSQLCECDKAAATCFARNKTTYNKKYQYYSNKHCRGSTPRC

[13] = system: Phospholipase A2 (Naja naja); test: Inhibitory activity against naja naja secretory Phospholipase A2 at 10 uM; settings: snake
Phospholipase A2 = target: T3, Phospholipase A2 (Apis mellifera, UniProt P00630); test: Inhibitory activity against bee secretory Phospholipase A2 enzyme
T3 sequence (P00630 whole entry): T1 sequence (whole entry)

[14] = target: T4, Phospholipase A2, membrane associated (Homo sapiens, UniProt P14555); test: Inhibitory activity against human synovial recombinant Phospholipase enzyme
T4 sequence (P14555 whole entry): T2 sequence (whole entry)

Mus musculus [15] = test: Inhibitory activity against carrageenan induced paw edema at a oral dose of 10 mg/kg in mouse 5 hours after carrageenan administration; assay type: functional
How it was run: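 Female Swiss mice (20–25 g) were fasted 12 h and dosed orally in ethanol/Tween 80/water (5:5:90), n = 6 per group. One hour later, 0.05 mL of 3% carrageenan was injected subplantar into the right hind paw. Edema was injected minus contralateral paw volume by plethysmometer, expressed as % inhibition versus control. ANOVA with Dunnett's test.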

[16] = target: T1, Phospholipase A2 (Apis mellifera); test: Inhibition against bee secretory PLA2 enzyme when pre-incubated for 5 minutes; how it was run: as §1
[17] = target: T1, Phospholipase A2 (Apis mellifera); test: Inhibitory activity against secretory PLA2 enzyme (Bee venom) when pre-incubated with Hydroxylamine for 15 minutes; how it was run: as §1
Mus musculus [18] = test: Inhibitory activity against carrageenan induced paw edema at a oral dose of 10 mg/kg in mouse 3 hours after carrageenan administration; assay type: functional
How it was run: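 Female Swiss mice (20–25 g), fasted 12 h with water available, in groups of six, dosed orally (0.5 mL) in ethanol/Tween 80/water 5:5:90 1 h before subplantar injection of 0.05 mL 3% w/v carrageenan into right hind paw. Paw volumes read by plethysmometer; edema = injected minus contralateral volume; percent inhibition vs vehicle controls; ANOVA with Dunnett's test.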

| SMILES | inhibition [1] [%] | inhibition [3] [%] | inhibition [5] [%] | inhibition [6] [%] | inhibition [7] [%] | inhibition [8] [%] | inhibition [9] [%] | inhibition [10] [%] | inhibition [11] [%] | inhibition [12] [%] | inhibition [13] [%] | further results |
| --- | --- | --- | --- | --- | --- | --- | --- | --- | --- | --- | --- | --- |
| C=C1CCC[C@H]2[C@](C)(CCC3=CCC(C4=CC(=O)OC4O)OC3)[C@H](C)CC[C@]12C (stereo partly specified) | 93.7 | 100 | 81.9 | 99.3 | 95.4 | 95.4 | 98.4 | – | – | – | – | inhibition [2]: 85.8%; inhibition [4]: 89.4% |
| O=C1C=C(C2CC=C(Cc3ccccc3)C(O)O2)C(O)O1 (stereo unspecified) | – | – | – | – | – | – | – | 16.1 | 16.1 | 11.9 | 7.1 | – |
| CC(C)=CCC/C(C)=C/CC/C(C)=C/CC1=CCC(C2=CC(=O)OC2O)OC1 (stereo unspecified) | 87.1 | 99.7 | 50.1 | 65.1 | 58.7 | 58.5 | 65.3 | 30 | 71.8 | 63.1 | – | pIC50 (Phospholipase A2): 5.77; inhibition [2]: 85.6%; inhibition [4]: 51.1%; pIC50 [14]: 5.38 |
| CC1=CCC(C2=CC(=O)OC2O)OC1O (stereo unspecified) | – | – | – | – | – | – | – | 6.8 | 14.9 | 3.2 | 3 | – |
| CC(C)=CCC/C(C)=C/CC/C(C)=C/CC1=CCC(C2=CC(=O)OC2O)OC1O (stereo unspecified) | 70.3 | 95.1 | 39.1 | 71.5 | 80.9 | 80.8 | 75.2 | 39.8 | 84.2 | 74.6 | 33.6 | inhibition in vivo at 10 mg/kg (Mus musculus [15]): 43.2%; pIC50 (Phospholipase A2): 6.30; inhibition [16]: 48.4%; inhibition [17]: 56.9%; pIC50 [14]: 6.05; inhibition in vivo at 10 mg/kg (Mus musculus [18]): 42.9% |
| C/C=C/CC1=CCC(C2=CC(=O)OC2O)OC1O (stereo unspecified) | – | – | – | – | – | – | – | 15.1 | 24.8 | 21.2 | 1.8 | – |
| CC1=C(CC/C(C)=C/CCC2=CC[C@H](C3=CC(=O)O[C@H]3O)O[C@H]2O)C(C)(C)CCC1 | 63.3 | 91.1 | 21 | 43.1 | 44.2 | 42.4 | 47.3 | 32.3 | 62.5 | 93.2 | – | inhibition [2]: 49.5%; inhibition [4]: 28% |
| O=C1C=C(C2CC=CCO2)C(O)O1 (stereo unspecified) | – | – | – | – | – | – | – | 0.2 | 9.3 | 42.3 | 10.1 | – |
| CC1=CCC(C2=CC(=O)OC2O)OC1 (stereo unspecified) | – | – | – | – | – | – | – | 5.6 | 8 | 0.1 | 1.4 | – |
| O=C1C=C(C2CC=CC(O)O2)C(O)O1 (stereo unspecified) | – | – | – | – | – | – | – | 1 | 0.7 | 18.9 | 5.2 | – |
| O=C1C=C(C2CC=C(Cc3ccccc3)CO2)C(O)O1 (stereo unspecified) | – | – | – | – | – | – | – | 17.4 | 30.3 | 15.5 | 7.6 | – |
| C/C=C/CC1=CCC(C2=CC(=O)OC2O)OC1 (stereo unspecified) | – | – | – | – | – | – | – | 17.6 | 40.1 | 24.8 | 7.1 | – |
| COc1ccc2c(c1)c(CC(=O)O)c(C)n2C(=O)c1ccc(Cl)cc1 [INDOMETHACIN] | – | – | – | – | – | – | – | – | – | – | – | inhibition in vivo at 10 mg/kg (Mus musculus [15]): 42.3%; inhibition in vivo at 10 mg/kg (Mus musculus [18]): 40% |
